The text below walks through data of PubChem BioAssay.

Molecules are shown by their SMILES. Active and inactive are the calls of the source.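 The calls were made as follows, unless noted: active = viability at or under a set limit in both replicates, limit being median viability minus 3 SD (cut at about 48% in these data, passing the limit was not always enough); inconclusive = at or under the limit in just one replicate; inactive = at or above the limit in both replicates.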

Assay [1] in a line: reducers of endogenous Her2 protein level, primary screen, SKBR3 breast tumor cells, AlphaScreen, ATP viability (AID 461;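 active = Her2 level under about 52% in both replicate screens, with viability over 70% of control, limit read from the data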;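 as to Her2 level: lower value means less Her2 protein in the cells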;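 as to viability: percent of carrier control wells set as 100% viability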). The settings on record: 18-24 h, measured here: SKBR3 viability, ATP luminescence, at 10 µM. Background: Bead proximity is the source of the signal in Alpha formats.
Assay [2] addresses Receptor tyrosine-protein kinase erbB-2 (Homo sapiens) (UniProt P04626). The assay is described as above. The settings on record: 18-24 h, at 10 µM, stronger effect = lower value.
Assay [3] in a line: SK-BR-3 cell growth inhibitors, pilot screen, 24 h, human (AID 572;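 active = viability at or below 10% of carrier control in both of two separate runs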;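 also: compound exposure lasted between 18 and 24 h rather than exactly 24 h; 100% = carrier-treated control wells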). The settings on record: SK-BR-3 viability, CellTiter-Glo luminescence, at 10 µM, stronger effect = lower value. (In general: In ATP-based viability assays light output follows the ATP content of the culture.)
Assay [4] is described as follows: HUVEC growth inhibition – cell-based, human, primary screen (AID 575;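 active = viability at or below 30% in both replicate assays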;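 also: 100% = median of untreated cell wells with 0.1% DMSO on each plate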). The settings on record: HUVEC proliferation, CellTiter-Glo luminescence, 72 h; at 10 µM; stronger effect = lower value. In outline:
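Test system: primary human umbilical vein endothelial cells; medium: endothelial basal medium with 2% FBS plus growth supplements; dosing: 10 µM compound only; times: 72 h treatment at 37 °C; signal: CTG luminescence; read-out: % viability relative to median vehicle-well signal on each plate; control set: vehicle and MePR control wells; plate: 384-well, collagen-coated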

Assay [5] in a line: growth inhibitors of H69AR lung tumor, primary screen, human, duplicate replicates (AID 580).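 Also: 100% = mean luminescence of untreated wells and 0% = no signal.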 The settings on record: H69AR lung tumor cells viability, ATP luminescence, 72 h; at 10 µM; stronger effect = lower value.
Assay [6] can be described thus: reversal of MRP1-mediated doxorubicin resistance, pilot screen, H69AR cells, doxorubicin co-treatment (AID 601;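 active = viability loss from added drug above about 55%, and viability with drug at most 40%, in both replicates, limit read from the data, passing the limit was not always enough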). The settings on record: CellTiter-Glo, 72 h, at 10 µM; for differential viability (reversal): stronger effect = higher value.
A short description of assay [7]: 384-well plate pilot, post-Golgi transport modulator project, inhibition of yeast transport mutant growth (AID 636; in the data active = inhibition above about 31%). The settings on record: absorbance 615 nm, about 18 h, stronger effect = higher value.
Assay [8] in a line: growth suppression of yeast trafficking mutant, preliminary HTS, modulators of trafficking downstream of Golgi apparatus project, 1536-format plate, OD 615 nm (AID 637; in the data active = inhibition above about 30%). The settings on record: yeast transport mutant growth, absorbance 615 nm, 18 h; stronger effect = higher value.
Where [9] appears, read: H69AR cells + 2 uM doxorubicin, measured here: viability with 2 uM doxorubicin, stronger effect = lower value.
Where [10] appears, read: H69AR cells, compound alone cytotoxicity.

Sequence of Receptor tyrosine-protein kinase erbB-2 (Homo sapiens) (P04626 whole entry, looked up): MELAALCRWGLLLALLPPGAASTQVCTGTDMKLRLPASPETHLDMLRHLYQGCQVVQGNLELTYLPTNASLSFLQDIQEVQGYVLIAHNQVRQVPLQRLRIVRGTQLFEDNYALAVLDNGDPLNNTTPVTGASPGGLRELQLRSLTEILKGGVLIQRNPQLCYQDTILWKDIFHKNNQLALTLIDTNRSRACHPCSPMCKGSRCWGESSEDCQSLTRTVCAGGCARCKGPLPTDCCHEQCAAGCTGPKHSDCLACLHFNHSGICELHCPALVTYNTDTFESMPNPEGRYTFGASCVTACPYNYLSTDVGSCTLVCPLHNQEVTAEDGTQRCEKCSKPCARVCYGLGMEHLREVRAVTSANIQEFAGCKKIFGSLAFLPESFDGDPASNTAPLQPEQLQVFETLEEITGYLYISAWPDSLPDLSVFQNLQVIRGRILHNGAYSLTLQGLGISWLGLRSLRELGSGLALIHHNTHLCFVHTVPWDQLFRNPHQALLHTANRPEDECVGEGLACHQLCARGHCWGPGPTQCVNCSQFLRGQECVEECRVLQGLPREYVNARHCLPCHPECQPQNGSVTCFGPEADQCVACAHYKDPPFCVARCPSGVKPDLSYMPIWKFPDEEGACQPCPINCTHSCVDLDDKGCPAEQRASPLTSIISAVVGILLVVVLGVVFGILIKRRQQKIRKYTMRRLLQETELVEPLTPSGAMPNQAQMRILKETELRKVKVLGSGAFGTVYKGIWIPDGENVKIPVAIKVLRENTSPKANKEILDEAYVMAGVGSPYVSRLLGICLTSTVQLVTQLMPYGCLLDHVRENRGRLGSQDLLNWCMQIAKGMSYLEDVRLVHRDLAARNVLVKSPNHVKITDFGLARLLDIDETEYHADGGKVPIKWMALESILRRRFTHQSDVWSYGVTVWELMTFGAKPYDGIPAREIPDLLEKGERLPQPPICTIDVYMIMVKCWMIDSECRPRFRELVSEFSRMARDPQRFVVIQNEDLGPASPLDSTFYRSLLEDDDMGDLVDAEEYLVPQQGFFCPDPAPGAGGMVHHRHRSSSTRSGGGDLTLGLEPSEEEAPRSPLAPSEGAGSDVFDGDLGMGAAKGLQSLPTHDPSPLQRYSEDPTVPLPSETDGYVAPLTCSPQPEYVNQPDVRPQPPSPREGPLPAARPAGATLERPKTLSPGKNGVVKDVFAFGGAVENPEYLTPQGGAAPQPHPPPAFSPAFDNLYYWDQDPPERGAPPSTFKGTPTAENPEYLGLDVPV

Regarding `O=C(Nn1cnnc1)c1cc2c(s1)CCCC2`, the viability in assay [1] was 100%; in assay [3], 100% (inactive); in assay [4], 80% (inactive); in assay [5] it was 102% (inactive); in assay [6] (setting [9]), 104%; in assay [6] (setting [10]), 102%. Besides, in assay [2], the Her2 level was 95.5% (inactive). In addition, the differential viability (reversal) in assay [6] (H69AR cells + 2 uM doxorubicin) was -2.61% (inactive). In addition, the results for the inhibition in assay [7] and in assay [8] were -3.42% (inactive) and -4% (inactive), respectively.
Turning to `COc1ccc(OC)c(C2=NOC(C(=O)NCCN3CCOCC3)C2)c1` (stereo not given), the viability in assay [1] is 107%; in assay [3], 107% (inactive); in assay [4] it was 102% (inactive); in assay [5] it was 90.6% (inactive); in assay [6] (setting [9]), 85.3%; in assay [6] (setting [10]) it was 90.6%. For the same molecule, the Her2 level in assay [2] is 89.5% (inactive). Moreover, the differential viability (reversal) in assay [6] (H69AR cells + 2 uM doxorubicin) was 5.3% (inactive). Further, the values for the inhibition in assay [7] and in assay [8] were -1.18% (inactive) and -3.27% (inactive), respectively.
Turning to `Cc1nnc(SCc2ccccc2)n1N`, the viability was 104% in assay [1]; 104% (inactive) in assay [3]; 103% (inactive) in assay [4]; 99.6% (inactive) in assay [5]; 98.9% in assay [6] (setting [9]); 99.6% in assay [6] (setting [10]). The Her2 level in assay [2] was 98% (inactive). Besides, the differential viability (reversal) in assay [6] (H69AR cells + 2 uM doxorubicin) is 0.72% (inactive). Also, the inhibition in assay [7] is -0.67% (inactive); in assay [8] it was -5.32% (inactive).
Regarding `N#CC1=C(N)Oc2n[nH]c(-c3cccs3)c2C1c1cccs1` (stereo not given), the viability was 96.5% in assay [1]; 96.5% (inactive) in assay [3]; 81.4% (inactive) in assay [4]; 83.8% (inactive) in assay [5]; 86.3% in assay [6] (setting [9]); 83.8% in assay [6] (setting [10]). Moreover, in assay [2], the Her2 level was 79.5% (inactive). Besides, the differential viability (reversal) in assay [6] (H69AR cells + 2 uM doxorubicin) is -2.47% (inactive). The inhibition was -3.73% (inactive) in assay [7] and -1.31% (inactive) in assay [8].
Consider `c1ccc(CCc2nc(-c3cccnc3)no2)cc1`, for which the viability is 86.5% in assay [1]; 86.5% (inactive) in assay [3]; 108% (inactive) in assay [4]; 92.9% (inactive) in assay [5]; 91.8% in assay [6] (setting [9]); 92.9% in assay [6] (setting [10]). Further, the Her2 level in assay [2] was 73% (inactive). The differential viability (reversal) in assay [6] (H69AR cells + 2 uM doxorubicin) is 1.11% (inactive). Besides, the figures for the inhibition in assay [7] and in assay [8] were -4.27% (inactive) and 1.31% (inactive), respectively.
For `CCNCC(O)COCC(O)CNCC` (stereo not given), the viability in assay [1] is 88.5%; in assay [3], 88.5% (inactive); in assay [4] it was 88.3% (inactive); in assay [5] it was 99.7% (inactive); in assay [6] (setting [9]), 94.2%; in assay [6] (setting [10]) it was 99.7%. Moreover, in assay [2], the Her2 level was 86% (inactive). Also, in assay [6] (H69AR cells + 2 uM doxorubicin), the differential viability (reversal) is 5.55% (inactive). The inhibition is -1.03% (inactive) in assay [7] and -0.5% (inactive) in assay [8].
Consider `Cc1cc(C)n(-c2ccc(C(=O)Oc3ccc4c(c3)OCO4)cc2)n1`, for which the viability in assay [1] is 80%; in assay [3], 80% (inactive); in assay [4] it was 92.3% (inactive); in assay [5], 90.7% (inactive); in assay [6] (setting [9]) it was 88%; in assay [6] (setting [10]), 90.7%. In assay [2], the Her2 level was 83.5% (inactive). Moreover, in assay [6] (H69AR cells + 2 uM doxorubicin), the differential viability (reversal) was 2.71% (inactive). The inhibition in assay [7] was -4.13% (inactive); in assay [8], -1.11% (inactive).
As for `Cc1cc(C)n(CC(=O)n2c3c(c4ccccc42)CCCC3)n1`, the viability was 116% in assay [1]; 116% (inactive) in assay [3]; 75.3% (inactive) in assay [4]; 74.4% (inactive) in assay [5]; 81.4% in assay [6] (setting [9]); 74.4% in assay [6] (setting [10]). Moreover, the Her2 level in assay [2] was 117% (inactive). The differential viability (reversal) in assay [6] (H69AR cells + 2 uM doxorubicin) was -6.97% (inactive). The inhibition was -5.53% (inactive) in assay [7] and 3.77% (inactive) in assay [8].
`Cn1c(SCc2nc3ccccc3c(=O)[nH]2)nnc1-c1ccco1`: the viability is 99.5% in assay [1]; 99.5% (inactive) in assay [3]; 97.5% (inactive) in assay [4]; 96% (inactive) in assay [5]; 90.4% in assay [6] (setting [9]); 96% in assay [6] (setting [10]). Moreover, the Her2 level in assay [2] is 81% (inactive). Moreover, the differential viability (reversal) in assay [6] (H69AR cells + 2 uM doxorubicin) was 5.6% (inactive). In addition, the inhibition was -7.84% (inactive) in assay [7] and 6.89% (inactive) in assay [8].
For `CC(=O)Nc1nc(-c2ccc(Cl)cc2)nc(C)c1C(C)=O`, the viability is 96.5% in assay [1]; 96.5% (inactive) in assay [3]; 89% (inactive) in assay [4]; 104% (inactive) in assay [5]; 94.6% in assay [6] (setting [9]); 104% in assay [6] (setting [10]). Besides, the Her2 level in assay [2] was 89.5% (inactive). Moreover, the differential viability (reversal) in assay [6] (H69AR cells + 2 uM doxorubicin) was 9.83% (inactive). Further, the results for the inhibition in assay [7] and in assay [8] were -3.65% (inactive) and -2.83% (inactive), respectively.
Take `CCOC(=O)c1[nH]c(=O)c2ccccc2c1O`: the viability is 106% in assay [1]; 106% (inactive) in assay [3]; 95.8% (inactive) in assay [4]; 90.8% (inactive) in assay [5]; 90.8% in assay [6] (setting [9]); 90.8% in assay [6] (setting [10]). In assay [2], the Her2 level was 94.5% (inactive). In addition, the differential viability (reversal) in assay [6] (H69AR cells + 2 uM doxorubicin) is -0.03% (inactive). The inhibition was -10% (inactive) in assay [7] and -8.41% (inactive) in assay [8].
Consider `CNC(=O)CN(C#N)c1nc(N(C)C)nc(N(C)C)n1`, for which the viability in assay [1] was 104%; in assay [3], 104% (inactive); in assay [4], 98.5% (inactive); in assay [5], 92.8% (inactive); in assay [6] (setting [9]) it was 90.2%; in assay [6] (setting [10]), 92.8%. Further, in assay [2], the Her2 level is 112% (inactive). Further, the differential viability (reversal) in assay [6] (H69AR cells + 2 uM doxorubicin) was 2.61% (inactive). Besides, the results for the inhibition in assay [7] and in assay [8] were -4.93% (inactive) and -6.77% (inactive), respectively.
Take `CCOC(=O)N1CCN(S(=O)(=O)c2ccc(OCC)c(C)c2)CC1`: the viability in assay [1] was 110%; in assay [3], 110% (inactive); in assay [4], 88.9% (inactive); in assay [5], 103% (inactive); in assay [6] (setting [9]) it was 85.5%; in assay [6] (setting [10]) it was 103%. For the same molecule, the Her2 level in assay [2] is 88.5% (inactive). In addition, the differential viability (reversal) in assay [6] (H69AR cells + 2 uM doxorubicin) was 17.6% (inactive). Also, the inhibition in assay [7] is -1.95% (inactive); in assay [8], -3.17% (inactive).
`COc1ccc2nc(NC(=O)CSc3nnc(-c4ccoc4C)n3C)sc2c1`: the viability in assay [1] was 112%; in assay [3], 112% (inactive); in assay [4], 80.2% (inactive); in assay [5], 84.8% (inactive); in assay [6] (setting [9]) it was 75.4%; in assay [6] (setting [10]) it was 84.8%. Besides, the Her2 level in assay [2] was 106% (inactive). Further, the differential viability (reversal) in assay [6] (H69AR cells + 2 uM doxorubicin) is 9.45% (inactive). The values for the inhibition in assay [7] and in assay [8] were -6.13% (inactive) and -3.87% (inactive), respectively.

Usually viability stands for a read-out of living cells in per cent, often relative to untreated cells. The inhibition is the drop in the measured response relative to a control, in per cent.
